Laboratory results reported in ChEMBL document CHEMBL1154352, “Toll-like receptor 7 selective synthetic oligoribonucleotide agonists: synthesis and structure-activity relationship studies” (J Med Chem, 2009).
Calls of active or inactive are those of the source. The calls are words filed in the database; no cut-off is given here.

Key:
[1] = tested on: Mus musculus; assay: Immunomodulatory activity in TLR9 knockout C57BL/6 mouse assessed as induction of IL12 release at 10 mg/kg, sc after 2 hrs by ELISA; format: functional, organism-based; set-up: dose 10 mg/kg
Outline: (§1)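 Male 8-week-old TLR9-/-, TLR7-/- or MyD88-/- mice on C57BL/6 background, n=3; single subcutaneous 10 mg/kg dose. Blood collected 2 h later by retro-orbital bleeding; serum IL-12 by ELISA.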

[2] = tested on: PBMC; assay: Immunomodulatory activity in human PBMC assessed as induction of IL12 after 24 hrs; format: functional, cell-based
Outline: (§2)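 Human PBMCs plated at 5 × 10^6 cells/mL; compounds dissolved in PBS added at various concentrations, 37 °C for 24 h. Supernatant cytokines/chemokines quantified with human Luminex multiplex kit.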

[3] = tested on: PBMC; assay: Immunomodulatory activity in human PBMC assessed as induction of IFNalpha after 24 hrs; format: functional, cell-based; outline: as §2
[4] = tested on: Mus musculus; assay: Immunomodulatory activity in wild-type C57BL/6 mouse assessed as induction of IL12 release at 10 mg/kg, sc after 2 hrs by ELISA; format: functional, organism-based; set-up: dose 10 mg/kg
Outline: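 Female C57BL/6 wild-type mice, 5–8 weeks old, n=3; compounds given subcutaneously at 10 or 25 mg/kg. Retro-orbital blood at 2 h; serum cytokines by mouse Luminex multiplex or IL-12 ELISA.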

[5] = tested on: Mus musculus; assay: Immunomodulatory activity in TLR7 knockout C57BL/6 mouse assessed as induction of IL12 release at 10 mg/kg, sc after 2 hrs by ELISA; format: functional, organism-based; set-up: dose 10 mg/kg; outline: as §1
[6] = tested on: PBMC; assay: Immunomodulatory activity in human PBMC assessed as induction of IL6 after 24 hrs; format: functional, cell-based; outline: as §2
[7] = tested on: PBMC; assay: Immunomodulatory activity in human PBMC assessed as induction of IP10 after 24 hrs; format: functional, cell-based; outline: as §2
[8] = tested on: PBMC; assay: Immunomodulatory activity in human PBMC assessed as induction of MIP1alpha after 24 hrs; format: functional, cell-based; outline: as §2
[9] = tested on: PBMC; assay: Immunomodulatory activity in human PBMC assessed as induction of IL10 after 24 hrs; format: functional, cell-based; outline: as §2

## Nc1ccn([C@@H]2O[C@H](COP(=O)(S)O[C@H]3[C@@H](O)[C@H](n4cnc5c(N)ncnc54)O[C@@H]3CO)[C@@H](OP(=O)(S)OC[C@H]3O[C@@H](n4ccc(=O)[nH]c4=O)[C@H](O)[C@@H]3OP(=O)(S)OC[C@H]3O[C@@H](n4ccc5c(=O)[nH]c(N)nc54)[C@H](O)[C@@H]3OP(=O)(S)OC[C@H]3O[C@@H](n4ccc(N)nc4=O)[C@H](O)[C@@H]3OP(=O)(S)OC[C@H]3O[C@@H](n4ccc5c(=O)[nH]c(N)nc54)[C@H](O)[C@@H]3OP(=O)(S)OC[C@H]3O[C@@H](n4cnc5c(N)ncnc54)[C@H](O)[C@@H]3OP(=O)(S)OC[C@H]3O[C@@H](n4ccc5c(=O)[nH]c(N)nc54)[C@H](O)[C@@H]3OP(=O)(S)OC[C@H]3O[C@@H](n4ccc(N)nc4=O)[C@H](O)[C@@H]3OP(=O)(S)OC[C@H]3O[C@@H](n4ccc(=O)[nH]c4=O)[C@H](O)[C@@H]3OP(=O)(S)OC[C@H]3O[C@@H](n4ccc(=O)[nH]c4=O)[C@H](O)[C@@H]3OP(=O)(S)OCC(O)COP(=O)(S)O[C@H]3[C@@H](O)[C@H](n4ccc(=O)[nH]c4=O)O[C@@H]3COP(=O)(S)O[C@H]3[C@@H](O)[C@H](n4ccc(=O)[nH]c4=O)O[C@@H]3COP(=O)(S)O[C@H]3[C@@H](O)[C@H](n4ccc(N)nc4=O)O[C@@H]3COP(=O)(S)O[C@H]3[C@@H](O)[C@H](n4ccc5c(=O)[nH]c(N)nc54)O[C@@H]3COP(=O)(S)O[C@H]3[C@@H](O)[C@H](n4cnc5c(N)ncnc54)O[C@@H]3COP(=O)(S)O[C@H]3[C@@H](O)[C@H](n4ccc5c(=O)[nH]c(N)nc54)O[C@@H]3COP(=O)(S)O[C@H]3[C@@H](O)[C@H](n4ccc(N)nc4=O)O[C@@H]3COP(=O)(S)O[C@H]3[C@@H](O)[C@H](n4ccc5c(=O)[nH]c(N)nc54)O[C@@H]3COP(=O)(S)O[C@H]3[C@@H](O)[C@H](n4ccc(=O)[nH]c4=O)O[C@@H]3COP(=O)(S)O[C@H]3[C@@H](O)[C@H](n4ccc(N)nc4=O)O[C@@H]3COP(=O)(S)O[C@H]3[C@@H](O)[C@H](n4cnc5c(N)ncnc54)O[C@@H]3CO)[C@H]2O)c(=O)n1 (some centres undefined)
[1]
  Activity: Active
[2]
  Activity: Dose-dependent effect
[3]
  Activity: Dose-dependent effect
[4]
  Activity: Active
[5]
  Activity: inactive
[6]
  Activity: Dose-dependent effect
[7]
  Activity: Dose-dependent effect
[8]
  Activity: Dose-dependent effect
[9]
  Activity: Dose-dependent effect
